Experimental data gathered from unrelated publications.
Protocols differ between the studies behind these lines.
DRD3: D(3) dopamine receptor (DRD3, Homo sapiens, UniProt P35462)
PDE10A: cAMP and cAMP-inhibited cGMP 3',5'-cyclic phosphodiesterase 10A (PDE10A, Homo sapiens, UniProt Q9Y233)

For `Cc1[nH]c(C)c(S(=O)(=O)Nc2ccc(C(F)(F)F)c(Cl)c2Cl)c1C(=O)N1CCC(F)(F)C1`, the Emax was 105% (DRD3; β-arrestin recruitment, agonist; 90 min).
`COc1ccc2oc(-c3ccc4nc(N)oc4c3)c/c(=N\c3ccccc3NC(=O)CCN)c2c1` gave a remaining binding of 85% (Discoidin domain-containing receptor 2 (DDR2, Homo sapiens, UniProt Q16832); binding; 1 µM).
The remaining binding of `CCCCC(=O)Nc1ccc(-c2ccc3ncn(CCC)c(=O)c3c2)cn1` is reported as 100% (Leukocyte tyrosine kinase receptor (LTK, Homo sapiens, UniProt P29376); binding, competition with immobilised ligand; 0.5 µM).
`Cc1[nH]c(C)c(S(=O)(=O)Nc2cc(Cl)cc(Cl)c2Cl)c1C(=O)N1CCC(F)(F)C1` gave an Emax of 103% (DRD3; β-arrestin recruitment, agonist; 90 min).
`COc1ccc(Cc2ccnc3ccccc23)cc1OC` gave an inhibition of 11% (PDE10A; enzyme activity, inhibitor, FP; 0.1 µM).
The Emax of `Cc1[nH]c(C)c(S(=O)(=O)Nc2ccc(C(F)(F)F)c(Cl)c2)c1C(=O)N1C[C@@H](F)[C@H](F)C1` (relative stereo) is reported as 101% (DRD3; β-arrestin recruitment, agonist; 90 min).
The inhibition of `COc1ccc(Cc2nccc3cc(OC)c(OC)cc23)cc1` is reported as 38% (PDE10A; enzyme activity, inhibitor, FP; 0.1 µM).
`CCOC(=O)[C@@]12C[C@@H]1[C@@H](n1cnc3c(NCCCCc4ccccc4)nc(C#Cc4ccc(Cl)s4)nc31)[C@H](O)[C@@H]2O` has an inhibition of 9% (Sodium-dependent dopamine transporter (SLC6A3, Homo sapiens, UniProt Q01959); ligand displacement, radioligand; 10 µM).
`COc1cc2ccnc(C(=O)c3cccc4ccccc34)c2cc1OC` gave an inhibition of 0% (PDE10A; enzyme activity, inhibitor, FP; 0.1 µM).
`[2H]C1([2H])CCC([2H])([2H])N1C(=O)c1c(C)[nH]c(C)c1S(=O)(=O)Nc1ccc(C(F)(F)F)c(Cl)c1` has an Emax of 92% (DRD3; β-arrestin recruitment, agonist; 90 min).
The inhibition of `COc1ccc2nccc(Cc3cccc(-c4ccccc4)c3)c2c1` is reported as 5% (PDE10A; enzyme activity, inhibitor, FP; 0.1 µM).
With `C1=C/COCc2cc(ccc2OCCN2CCCC2)Nc2nccc(n2)-c2cccc(c2)COC/1` the remaining binding was 52% (AP2-associated protein kinase 1 (AAK1, Homo sapiens, UniProt Q2M2I8); binding; 0.1 µM).
